Data published in ChEMBL document CHEMBL2380256, “Discovery of novel Jak2-Stat pathway inhibitors with extended residence time on target” (Bioorg Med Chem Lett, 2013).
Values belong to the compound of their own block, whether it stands above or below them. Active and inactive are the calls of the source. The calls are words filed in the database; no cut-off is given here.

Columns and labels:
[1] = biological target: T1, Tyrosine-protein kinase JAK3 (Homo sapiens, UniProt P52333); test: Inhibition of JAK3 (unknown origin) using biotinylated poly-EY peptide as substrate after 60 mins by HTRF assay
T1 sequence (P52333 whole entry): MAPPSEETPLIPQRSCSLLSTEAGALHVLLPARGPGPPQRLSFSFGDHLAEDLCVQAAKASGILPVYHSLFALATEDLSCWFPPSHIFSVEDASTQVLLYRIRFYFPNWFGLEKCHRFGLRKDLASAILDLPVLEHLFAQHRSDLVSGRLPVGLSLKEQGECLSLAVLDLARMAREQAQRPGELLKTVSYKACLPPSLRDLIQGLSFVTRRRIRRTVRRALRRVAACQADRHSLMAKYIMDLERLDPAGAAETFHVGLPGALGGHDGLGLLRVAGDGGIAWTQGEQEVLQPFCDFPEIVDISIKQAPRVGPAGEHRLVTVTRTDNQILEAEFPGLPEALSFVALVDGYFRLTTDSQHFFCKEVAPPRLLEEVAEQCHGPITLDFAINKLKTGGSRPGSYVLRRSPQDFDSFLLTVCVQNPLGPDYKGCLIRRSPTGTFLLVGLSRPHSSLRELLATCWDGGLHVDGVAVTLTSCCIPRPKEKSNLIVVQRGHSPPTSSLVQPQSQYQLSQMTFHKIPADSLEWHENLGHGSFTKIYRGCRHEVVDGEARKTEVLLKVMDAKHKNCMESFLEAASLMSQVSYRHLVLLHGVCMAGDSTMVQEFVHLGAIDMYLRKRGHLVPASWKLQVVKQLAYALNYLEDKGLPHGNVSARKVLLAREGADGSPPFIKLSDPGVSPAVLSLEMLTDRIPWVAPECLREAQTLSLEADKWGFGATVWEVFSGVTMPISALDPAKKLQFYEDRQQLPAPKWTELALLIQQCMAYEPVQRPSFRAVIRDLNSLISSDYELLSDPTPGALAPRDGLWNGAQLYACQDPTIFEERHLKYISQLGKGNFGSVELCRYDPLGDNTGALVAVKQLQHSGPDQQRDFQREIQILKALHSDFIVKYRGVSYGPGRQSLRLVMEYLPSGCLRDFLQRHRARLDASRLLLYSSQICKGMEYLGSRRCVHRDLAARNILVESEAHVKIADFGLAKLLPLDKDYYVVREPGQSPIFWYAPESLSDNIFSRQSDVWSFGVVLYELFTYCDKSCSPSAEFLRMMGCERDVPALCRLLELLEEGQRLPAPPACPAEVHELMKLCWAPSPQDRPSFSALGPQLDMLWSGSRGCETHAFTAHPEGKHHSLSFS

[2] = biological target: T2, Tyrosine-protein kinase JAK2 (Homo sapiens, UniProt O60674); test: Inhibition of JAK2 (unknown origin) using biotinylated TYK2 peptide as substrate after 60 mins
Target sequence in this assay (O60674 whole entry): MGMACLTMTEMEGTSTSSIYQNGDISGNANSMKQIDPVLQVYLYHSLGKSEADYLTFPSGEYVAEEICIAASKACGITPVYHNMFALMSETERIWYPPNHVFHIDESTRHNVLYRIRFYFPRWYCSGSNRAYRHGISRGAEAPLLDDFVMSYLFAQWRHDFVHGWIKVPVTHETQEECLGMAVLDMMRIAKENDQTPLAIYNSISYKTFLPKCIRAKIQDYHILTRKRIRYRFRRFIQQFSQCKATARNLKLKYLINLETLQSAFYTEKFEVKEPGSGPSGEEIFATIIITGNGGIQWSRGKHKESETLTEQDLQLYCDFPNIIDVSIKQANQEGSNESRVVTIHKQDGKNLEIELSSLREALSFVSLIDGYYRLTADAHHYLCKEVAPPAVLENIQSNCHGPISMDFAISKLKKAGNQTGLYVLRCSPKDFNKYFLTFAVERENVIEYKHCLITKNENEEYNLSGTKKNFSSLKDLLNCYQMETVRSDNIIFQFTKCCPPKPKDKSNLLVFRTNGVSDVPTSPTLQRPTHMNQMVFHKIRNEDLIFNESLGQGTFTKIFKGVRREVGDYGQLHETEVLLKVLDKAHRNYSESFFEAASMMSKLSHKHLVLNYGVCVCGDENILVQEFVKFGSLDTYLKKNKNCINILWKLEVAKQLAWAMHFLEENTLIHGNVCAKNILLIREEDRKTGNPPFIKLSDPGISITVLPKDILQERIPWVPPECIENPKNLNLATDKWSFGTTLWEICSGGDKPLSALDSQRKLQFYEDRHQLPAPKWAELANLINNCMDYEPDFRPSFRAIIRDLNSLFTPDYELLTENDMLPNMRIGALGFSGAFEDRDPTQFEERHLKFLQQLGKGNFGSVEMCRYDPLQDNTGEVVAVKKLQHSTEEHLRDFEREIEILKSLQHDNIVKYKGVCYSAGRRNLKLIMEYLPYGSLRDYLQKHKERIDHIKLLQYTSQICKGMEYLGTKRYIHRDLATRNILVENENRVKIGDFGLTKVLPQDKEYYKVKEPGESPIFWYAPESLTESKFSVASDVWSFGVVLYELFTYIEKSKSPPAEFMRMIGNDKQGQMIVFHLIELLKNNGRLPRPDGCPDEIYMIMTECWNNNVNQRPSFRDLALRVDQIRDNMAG

Homo sapiens = species on record: Homo sapiens; test: Selectivity ratio of IC50 for JAK3 (unknown origin) to IC50 for JAK2 (unknown origin)
In short: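 Jak2 and Jak3 enzyme IC50s determined at 5 mM ATP; the ratio is the Jak3 IC50 divided by the Jak2 IC50.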

[3] = Growth inhibition of mouse BA/F3 cells transfected with JAK3 TEL domain after 24 hrs by Alamar Blue assay; format: functional, cell-based; settings: BaF3, 24 h
[4] = Growth inhibition of mouse BA/F3 cells transfected with JAK2 TEL domain after 24 hrs by Alamar Blue assay; format: functional; settings: BaF3, 24 h
[5] = Growth inhibition of human UKE1 cells harboring JAK2 V617F mutant after 2 days by [3H]-thymidine incorporation assay; format: functional
SET-2 = test: Growth inhibition of human SET2 harboring JAK2 V617F mutant after 24 hrs by Alamar Blue assay; format: functional; settings: SET-2, 24 h
[6] = Total plasma concentration in nude mouse allografted with mouse Ba/F3 cells expressing JAK2 TEL domain at 5 mg/kg, po qd measured at 8 hrs; format: ADME, organism-based, BaF3; design: dose 5 mg/kg, route oral
In short: (§1)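 Female nude mice implanted intravenously with Ba/F3 TEL-JAK2 cells on day 0 and dosed orally on day 10. Total plasma drug concentration was measured at the stated times post-dose, averaged over n = 3 per dose and time point.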

[7] = Total plasma concentration in nude mouse allografted with mouse Ba/F3 cells expressing JAK2 TEL domain at 10 mg/kg, po qd measured at 8 hrs; format: ADME, organism-based, BaF3; design: dose 10 mg/kg, route oral; in short: as §1
[8] = Total plasma concentration in nude mouse allografted with mouse Ba/F3 cells expressing JAK2 TEL domain at 5 mg/kg, po qd measured at 6 hrs; format: ADME, organism-based, BaF3; design: dose 5 mg/kg, route oral; in short: as §1
[9] = Total plasma concentration in nude mouse allografted with mouse Ba/F3 cells expressing JAK2 TEL domain at 5 mg/kg, po qd measured at 2 hrs; format: ADME, organism-based, BaF3; design: dose 5 mg/kg, route oral; in short: as §1
[10] = Total plasma concentration in nude mouse allografted with mouse Ba/F3 cells expressing JAK2 TEL domain at 10 mg/kg, po qd measured at 2 hrs; format: ADME, organism-based, BaF3; design: dose 10 mg/kg, route oral; in short: as §1
[11] = Total plasma concentration in nude mouse allografted with mouse Ba/F3 cells expressing JAK2 TEL domain at 10 mg/kg, po qd measured at 6 hrs; format: ADME, organism-based, BaF3; design: dose 10 mg/kg, route oral; in short: as §1
Mus musculus [12] = test: In vivo inhibition of JAK2 TEL domain (unknown origin) transfected in mouse Ba/F3 cells allografted in nude mouse assessed as inhibition of STAT5 phosphorylation at 5 mg/kg, po qd measured at 8 hrs relative to vehicle-treated control; format: functional; settings: BaF3, 8 h
In short: (§2)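 Female nude mice implanted intravenously with Ba/F3 TEL-JAK2 cells on day 0 and given a single oral dose on day 10. pStat5 was measured at the stated times post-dose. % inhibition was scaled between vehicle and a control inhibitor as maximum and minimum, with n = 3 per dose and time point, reported as mean ±SD.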

Mus musculus [13] = test: In vivo inhibition of JAK2 TEL domain (unknown origin) transfected in mouse Ba/F3 cells allografted in nude mouse assessed as inhibition of STAT5 phosphorylation at 10 mg/kg, po qd measured at 8 hrs relative to vehicle-treated control; format: functional; settings: BaF3, 8 h; in short: as §2
[14] = Fraction unbound in nude mouse plasma allografted with mouse Ba/F3 cells expressing JAK2 TEL domain at 5 to 10 mg/kg, po qd after 6 hrs; format: ADME, organism-based, BaF3; design: dose 5-10 mg/kg, route oral
Mus musculus [15] = test: In vivo inhibition of JAK2 TEL domain (unknown origin) transfected in mouse Ba/F3 cells allografted in nude mouse assessed as inhibition of STAT5 phosphorylation at 5 mg/kg, po qd after 6 hrs; format: functional, organism-based; design: dose 5 mg/kg; settings: BaF3; in short: as §2
Mus musculus [16] = test: In vivo inhibition of JAK2 TEL domain (unknown origin) transfected in mouse Ba/F3 cells allografted in nude mouse assessed as inhibition of STAT5 phosphorylation at 10 mg/kg, po qd after 6 hrs relative to vehicle-treated control; format: functional; settings: BaF3, 6 h; in short: as §2
[17] = biological target: T2, Tyrosine-protein kinase JAK2; test: Inhibition of JAK2 TEL domain (unknown origin) transfected in mouse Ba/F3 cells; format: cell-based; settings: baf3
Target sequence in this assay (O60674 whole entry, looked up): as the sequence (O60674 whole entry) above

[18] = biological target: T1, Tyrosine-protein kinase JAK3; test: Inhibition of JAK3 TEL domain (unknown origin) transfected in mouse Ba/F3 cells; format: cell-based, BaF3
Hepatocyte = test: Metabolic stability in human hepatocytes measured per 10^6 cells; format: ADME, cell-based
[19] = Volume of distribution at steady state in beagle dog at 5 mg/kg, po and 2.5 mg/kg, iv; format: ADME, organism-based, Canis lupus familiaris; settings: in vivo, read-out: Vdss
In short: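 Male Beagle dogs. Oral 5 mg/kg in 0.1% HPMC; intravenous 2.5 mg/kg in HP-β-CD.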

[20] = Volume of distribution at steady state in CD1 mouse at 10 mg/kg, po and 3 mg/kg, iv; format: ADME, organism-based; settings: in vivo, read-out: Vdss
In short: (§3)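 Single-dose PK: female CD-1 mice and male Han Wistar rats, 10 mg/kg po in 0.1% HPMC and 3 mg/kg iv in DMA/PEG/saline 40/40/20.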

[21] = Volume of distribution at steady state in Han Wistar rat at 10 mg/kg, po and 3 mg/kg, iv; format: ADME, organism-based; settings: in vivo, read-out: Vdss
[22] = Clearance in beagle dog at 5 mg/kg, po and […] mg/kg, iv; format: ADME, organism-based, Canis lupus familiaris; settings: in vivo, 2.5 mg/kg
[23] = Clearance in CD1 mouse at 10 mg/kg, po and 3 mg/kg, iv; format: ADME, organism-based; settings: in vivo; in short: as §3
[24] = Clearance in Han Wistar rat at 10 mg/kg, po and 3 mg/kg, iv; format: ADME, organism-based; settings: in vivo; in short: as §3
[25] = AUC in CD1 mouse at 10 mg/kg, po and 3 mg/kg, iv; format: ADME, organism-based; settings: plasma; in short: as §3
[26] = AUC in Han Wistar rat at 10 mg/kg, po and 3 mg/kg, iv; format: ADME, organism-based; settings: plasma; in short: as §3
[27] = Oral bioavailability in CD1 mouse at 10 mg/kg; format: ADME, organism-based; settings: in vivo
In short: (§4)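 Oral bioavailability in female CD-1 mice and male Han Wistar rats: 10 mg/kg po (0.1% HPMC) versus 3 mg/kg iv (DMA/PEG/saline 40/40/20). %F = (AUCpo × DoseIV)/(AUCIV × Dosepo) × 100.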

[28] = Oral bioavailability in Han Wistar rat at 10 mg/kg; format: ADME, organism-based; settings: in vivo; in short: as §4
[29] = biological target: T2, Tyrosine-protein kinase JAK2; test: Competitive inhibition of JAK2 (unknown origin)
Target sequence in this assay (O60674 whole entry): as above

Compound: Cc1cc(Nc2nc(N[C@@H](C)c3ccc(F)cn3)c(Cl)c(N3CCOCC3)n2)[nH]n1
IC50 [1]: 262 nM
IC50 [2]: 6 nM

Compound: Cc1cc(Nc2cc(N3CCOCC3)nc(N[C@@H](C)c3ncc(F)cn3)n2)n[nH]1
Ratio IC50 (Homo sapiens): > 10

Compound: COc1cc(Nc2nc(N[C@@H](C)c3ncc(F)cn3)c(F)c(N3CCOCC3)n2)n[nH]1
GI50 ([3]; read-out: GI50): 9400 nM
GI50 [4]: 160 nM
IC50 [1]: 11200 nM
IC50 [2]: 37 nM

Compound: Cc1cc(Nc2nc(O[C@@H](C)c3ncc(F)cc3F)c(F)c(N3CCOCC3)n2)n[nH]1
GI50 [5]: 30 nM
GI50 (SET-2): 18 nM
GI50 ([3]; read-out: GI50): 430 nM
GI50 [4]: 10 nM
IC50 [1]: 45 nM
IC50 [2]: 4 nM

Continued, in another order:

IC50 [1]: 15 nM
Compound: Cc1cc(Nc2nc(N[C@@H](C)c3ccc(F)cn3)c(F)c(N3CCN(C)CC3)n2)n[nH]1
GI50 ([3]; read-out: GI50): 380 nM

IC50 [1]: 262 nM
IC50 [2]: 6 nM
Compound: Cc1cc(Nc2nc(N[C@@H](C)c3ccc(F)cn3)c(F)c(N3CCOCC3)n2)n[nH]1
GI50 ([3]; read-out: GI50): 850 nM
GI50 [4]: 19 nM

IC50 [1]: 30 nM
IC50 [2]: 4 nM
Compound: Cc1cc(Nc2nc(N[C@@H](C)c3ccc(F)cn3)c(F)c(N3CCNCC3)n2)n[nH]1
GI50 [3]: 480 nM

IC50 [1]: 4 nM
IC50 [2]: 3 nM
Compound: Cc1cc(Nc2nc(N[C@@H](C)c3ccc(F)cn3)c(F)c(N3CCS(=O)(=O)CC3)n2)n[nH]1
GI50 ([3]; read-out: GI50): 270 nM

concentration at 8 h [6]: 55 ng/mL
concentration at 8 h [7]: 123 ng/mL
concentration at 6 h [8]: 98 ng/mL
concentration at 2 h [9]: 228 ng/mL
concentration at 2 h [10]: 376 ng/mL
concentration at 6 h [11]: 248 ng/mL
fraction unbound at 6 h [14]: 0.06
IC50 [17]: 7 nM
IC50 [18]: 370 nM
Stability (Hepatocyte): 5.2 µL/min/1e6 cells
Vd [19]: 2.5 L/kg
Vd [20]: 2.9 L/kg
Vd [21]: 3.1 L/kg
clearance [22]: 14 mL/min/kg
clearance [23]: 18 mL/min/kg
clearance [24]: 12 mL/min/kg
AUC [25]: 13.3 µM·h
AUC [26]: 17.7 µM·h
bioavailability [27]: 64%
bioavailability [28]: 51%
Ki [29]: 1.41 nM
IC50 [1]: 8 nM
IC50 [2]: 3 nM
Compound: Cc1cc(Nc2nc(N[C@@H](C)c3ncc(F)cc3F)c(F)c(N3CCOCC3)n2)n[nH]1
inhibition in vivo at 5 mg/kg (Mus musculus [12]): 50%
inhibition in vivo at 10 mg/kg (Mus musculus [13]): 70%
inhibition (Mus musculus [15]): Active
inhibition in vivo at 10 mg/kg (Mus musculus [16]): > 80%
GI50 [5]: 22 nM
GI50 (SET-2): 14 nM
GI50 ([3]; read-out: GI50): 300 nM
GI50 [4]: 8 nM
